Experimental data published in ChEMBL document CHEMBL1156623, “Novel 1,4-benzothiazine derivatives as large conductance Ca2+-activated potassium channel openers” (J Med Chem, 2008).
Calls of active or inactive are those of the source. The calls are words filed in the database; no cut-off is given here.

Tests used:
[1] = target: Calcium-activated potassium channel subunit alpha-1 (Rattus norvegicus) (UniProt Q62976); experiment: Activation of large-conductance calcium-activated potassium channel-mediated vasorelaxation in endothelium-denuded normotensive Wistar rat thoracic aorta assessed as potassium chloride-induced contractile tension relative to NS-1619; type: tissue-based
Sequence of Calcium-activated potassium channel subunit alpha-1 (Rattus norvegicus) (Q62976 whole entry): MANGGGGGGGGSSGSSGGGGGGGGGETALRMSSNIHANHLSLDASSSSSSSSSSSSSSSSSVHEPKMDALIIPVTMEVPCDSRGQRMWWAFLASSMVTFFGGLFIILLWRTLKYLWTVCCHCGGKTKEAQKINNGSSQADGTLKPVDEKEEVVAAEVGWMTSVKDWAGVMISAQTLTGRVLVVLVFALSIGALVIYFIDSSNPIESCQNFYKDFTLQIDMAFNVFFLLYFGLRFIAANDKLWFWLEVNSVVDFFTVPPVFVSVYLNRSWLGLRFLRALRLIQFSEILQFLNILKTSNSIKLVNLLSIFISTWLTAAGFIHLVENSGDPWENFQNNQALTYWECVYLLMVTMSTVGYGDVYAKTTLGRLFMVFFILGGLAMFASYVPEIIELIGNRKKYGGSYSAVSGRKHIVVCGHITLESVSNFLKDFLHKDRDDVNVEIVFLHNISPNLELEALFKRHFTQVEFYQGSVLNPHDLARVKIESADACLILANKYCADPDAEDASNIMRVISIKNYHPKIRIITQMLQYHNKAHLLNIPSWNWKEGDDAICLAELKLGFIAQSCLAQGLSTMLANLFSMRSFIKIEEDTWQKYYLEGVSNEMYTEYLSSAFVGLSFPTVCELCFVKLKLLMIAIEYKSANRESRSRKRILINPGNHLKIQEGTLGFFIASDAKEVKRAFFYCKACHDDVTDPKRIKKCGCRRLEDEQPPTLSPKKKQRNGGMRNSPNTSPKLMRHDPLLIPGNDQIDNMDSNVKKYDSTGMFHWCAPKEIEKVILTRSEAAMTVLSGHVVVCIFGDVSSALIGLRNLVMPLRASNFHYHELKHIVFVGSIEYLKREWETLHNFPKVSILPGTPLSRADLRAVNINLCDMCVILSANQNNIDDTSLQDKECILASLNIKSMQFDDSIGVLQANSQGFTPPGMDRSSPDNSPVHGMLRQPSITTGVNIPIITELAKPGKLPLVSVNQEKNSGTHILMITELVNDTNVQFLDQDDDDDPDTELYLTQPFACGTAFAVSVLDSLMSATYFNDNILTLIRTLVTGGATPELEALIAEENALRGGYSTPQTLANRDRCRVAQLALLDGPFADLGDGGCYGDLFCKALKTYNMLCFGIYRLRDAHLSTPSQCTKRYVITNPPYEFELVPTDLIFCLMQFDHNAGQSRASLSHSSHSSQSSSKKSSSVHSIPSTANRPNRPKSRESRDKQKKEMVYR

[2] = target: Calcium-activated potassium channel subunit alpha-1 (Rattus norvegicus, UniProt Q62976); experiment: (§1) Activation of large-conductance calcium-activated potassium channel-mediated vasorelaxation in endothelium-denuded normotensive Wistar rat thoracic aorta assessed as potassium chloride-induced contractile tension
Sequence of Calcium-activated potassium channel subunit alpha-1 (Q62976 whole entry): as above
Summary of the method: (§2)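 Male Wistar rats (250-350 g); thoracic aortic rings, endothelium removed (confirmed by ACh 10 µM lack of relaxation), in Tyrode at 37 °C gassed 95% O2/5% CO2, isometric tension, 60 min equilibration. After stable KCl 20 mM contraction, 3-fold increasing cumulative concentrations added, up to 10 µM. Efficacy as % of KCl tone; pIC50 from half-reduction; mean ± SE of 5-10 experiments.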

[3] = target: Calcium-activated potassium channel subunit alpha-1 (Rattus norvegicus) (UniProt Q62976); experiment: as §1; parameters: scale not given: the % may be the effect or the level left; summary of the method: as §2
[4] = target: Calcium-activated potassium channel subunit alpha-1 (Rattus norvegicus) (UniProt Q62976); experiment: Activation of large-conductance calcium-activated potassium channel-mediated vasorelaxation in endothelium-denuded normotensive Wistar rat thoracic aorta assessed as potassium chloride-induced contraction in presence of tetraethylammonium chloride; type: tissue-based
Summary of the method: (§3)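 Male Wistar rats (250-350 g); endothelium-denuded thoracic aortic rings in Tyrode at 37 °C, gassed 95% O2/5% CO2, isometric tension. Denudation checked with ACh 10 µM on KCl 20 mM contraction. After KCl 20 mM contraction, IbTX 100 nM or TEA 10 mM added, then cumulative 3-fold increasing compound concentrations, max 10 µM; DMSO stock diluted in water. Efficacy as % of KCl tone; pIC50; mean ± SE, 5-10 experiments.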

[5] = target: Calcium-activated potassium channel subunit alpha-1 (Rattus norvegicus) (UniProt Q62976); experiment: Activation of large-conductance calcium-activated potassium channel-mediated vasorelaxation in endothelium-denuded normotensive Wistar rat thoracic aorta assessed as potassium chloride-induced contraction in presence of iberiotoxin; summary of the method: as §3

COc1ccc(Br)cc1C1Sc2ccccc2NC1=O (centres undefined)
Emax [1]: 100% | IC50 [2]: 15.8 µM

O=C1Nc2cc(C(F)(F)F)ccc2SC1c1ccccc1 (centres undefined)
Emax [1]: 39% | Activity [3]: < 50%

O=C1Nc2ccccc2SC1c1ccccc1 (centres undefined)
Emax [1]: 42% | Activity [3]: < 50%

COc1ccc(Br)cc1[C@@H](O)[C@H]1Sc2ccc(C(F)(F)F)cc2NC1=O (relative stereo)
Emax [1]: 70% | IC50 [2]: 6.31 µM

O=c1[nH]c2cc(C(F)(F)F)ccc2n1-c1cc(C(F)(F)F)ccc1O
IC50 [2]: 5.01 µM

COc1ccccc1C1CNc2cc(C(F)(F)F)ccc2S1 (centres undefined)
Emax [1]: 100% | IC50 [2]: 22.4 µM

COc1ccc(Br)cc1C1Sc2ccc(C(F)(F)F)cc2NC1=S (centres undefined)
Emax [1]: 26% | Activity [3]: < 50%

COc1ccc(Br)cc1C1C(=O)Nc2cc(C(F)(F)F)ccc2[S+]1[O-] (centres undefined)
Emax [1]: 34% | Activity [3]: < 50%

O=C1Nc2cc(C(F)(F)F)ccc2SC1c1cc(Cl)ccc1O (centres undefined)
Activity [3]: < 50%

O=C1Nc2cc(C(F)(F)F)ccc2SC1c1cc(Br)ccc1O (centres undefined)
Emax [1]: 44% | Activity [3]: < 50%

COc1ccc(Br)cc1C1CNc2cc(C(F)(F)F)ccc2S1 (centres undefined)
Emax [1]: < 25% | Activity [3]: < 50%

COc1ccc(Br)cc1C1Sc2ccc(C(F)(F)F)cc2N(C)C1=O (centres undefined)
Emax [1]: 67% | IC50 [2]: 0.617 µM | Activity [4]: inactive

COc1ccc(Br)cc1C1Sc2ccc(C(F)(F)F)cc2NC1=O (centres undefined)
Emax [1]: 77% | IC50 [2]: 0.0398 µM | Activity [5]: inactive | Activity [4]: inactive

COc1c(Br)cc(Br)cc1C1Sc2ccc(C(F)(F)F)cc2NC1=O (centres undefined)
Emax [1]: 75% | IC50 [2]: 50.1 µM
